Laboratory results from ChEMBL document CHEMBL1781898, “Orally active achiral N-hydroxyformamide inhibitors of ADAM-TS4 (aggrecanase-1) and ADAM-TS5 (aggrecanase-2) for the treatment of osteoarthritis” (Bioorg Med Chem Lett, 2011).

Legend:
[1] = Half life in rat at 2 mg/kg, iv; type: ADME, organism-based; parameters: dose 2 mg/kg, route intravenous; conditions: in vivo
Procedure, shortened: (§1)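 Rat iv PK: 2 mg/kg iv, n = 2 animals; clearance, half-life and Vdss determined.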

[2] = Absolute bioavailability in rat; type: ADME, organism-based; conditions: in vivo
[3] = target: T1, A disintegrin and metalloproteinase with thrombospondin motifs 5 (Homo sapiens, UniProt Q9UNA0); experiment: Inhibition of ADAMTS-5 assessed as substrate cleavage after 16 hrs by fluorescence assay
T1 sequence (Q9UNA0 whole entry): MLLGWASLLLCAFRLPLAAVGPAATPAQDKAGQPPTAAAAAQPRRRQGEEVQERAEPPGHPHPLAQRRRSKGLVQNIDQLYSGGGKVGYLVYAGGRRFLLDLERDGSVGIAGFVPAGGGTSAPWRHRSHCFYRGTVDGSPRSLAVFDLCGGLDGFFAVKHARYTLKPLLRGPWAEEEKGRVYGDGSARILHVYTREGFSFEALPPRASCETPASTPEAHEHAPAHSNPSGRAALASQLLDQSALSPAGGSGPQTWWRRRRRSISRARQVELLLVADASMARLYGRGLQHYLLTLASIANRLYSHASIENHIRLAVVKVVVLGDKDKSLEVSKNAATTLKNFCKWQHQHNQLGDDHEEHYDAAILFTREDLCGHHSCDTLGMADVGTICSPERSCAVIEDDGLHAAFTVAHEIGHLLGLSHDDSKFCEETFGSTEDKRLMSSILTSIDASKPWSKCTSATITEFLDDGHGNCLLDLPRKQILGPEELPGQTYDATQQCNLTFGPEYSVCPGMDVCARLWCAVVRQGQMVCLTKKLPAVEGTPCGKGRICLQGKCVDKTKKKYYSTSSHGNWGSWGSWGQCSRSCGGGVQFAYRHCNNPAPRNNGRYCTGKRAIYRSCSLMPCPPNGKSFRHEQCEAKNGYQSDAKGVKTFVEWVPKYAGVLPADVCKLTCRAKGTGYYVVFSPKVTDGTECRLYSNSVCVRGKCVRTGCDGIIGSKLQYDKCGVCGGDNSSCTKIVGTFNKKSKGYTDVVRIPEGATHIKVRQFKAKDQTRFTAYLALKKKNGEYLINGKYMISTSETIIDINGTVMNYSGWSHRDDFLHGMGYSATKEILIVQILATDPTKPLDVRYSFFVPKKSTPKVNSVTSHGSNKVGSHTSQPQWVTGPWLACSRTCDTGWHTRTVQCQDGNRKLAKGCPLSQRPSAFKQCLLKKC
Procedure, shortened: (§2)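 Enzyme inhibition IC50s derived from at least six measurements, standard errors normally <5% within an assay; a standard compound run to keep assay-to-assay variability within twofold.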

[4] = Free drug level in human; type: ADME, organism-based; conditions: in vivo
[5] = Clearance in rat at 2 mg/kg, iv and 3 to 10 mg/kg, po; type: ADME, organism-based; conditions: in vivo
[6] = target: Cytochrome P450 2C19 (Homo sapiens, UniProt P33261); experiment: Inhibition of CYP2C19; type: ADME
Procedure, shortened: (§3)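 Inhibition of cytochrome P450 isoforms 1A2, 2C9, 2C19, 2D6 and 3A4, reported as pIC50.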

[7] = Volume of distribution at steady state in rat at 2 mg/kg, iv; type: ADME, organism-based; parameters: dose 2 mg/kg, route intravenous; conditions: in vivo, read-out: Vdss; procedure, shortened: as §1
[8] = target: Matrix metalloproteinase-9 (Homo sapiens, UniProt P14780); experiment: Inhibition of recombinant human MMP-9 assessed as substrate cleavage after 20 hrs by fluorescence assay; procedure, shortened: as §2
[9] = Volume of distribution at steady state in rat at 2 mg/kg, iv and 3 to 10 mg/kg, po; type: ADME, organism-based; conditions: in vivo, read-out: Vdss
[10] = target: Collagenase 3 (Homo sapiens, UniProt P45452); experiment: Inhibition of recombinant human MMP-13 assessed as substrate cleavage after 20 hrs by fluorescence assay; procedure, shortened: as §2
[11] = target: Matrix metalloproteinase-14 (Homo sapiens, UniProt P50281); experiment: Inhibition of recombinant human MMP-14 assessed as substrate cleavage after 20 hrs by fluorescence assay; procedure, shortened: as §2
[12] = target: T2, A disintegrin and metalloproteinase with thrombospondin motifs 4 (Homo sapiens, UniProt O75173); experiment: Inhibition of ADAMTS-4 assessed as substrate cleavage after 16 hrs by fluorescence assay; procedure, shortened: as §2
T2 sequence (O75173 whole entry): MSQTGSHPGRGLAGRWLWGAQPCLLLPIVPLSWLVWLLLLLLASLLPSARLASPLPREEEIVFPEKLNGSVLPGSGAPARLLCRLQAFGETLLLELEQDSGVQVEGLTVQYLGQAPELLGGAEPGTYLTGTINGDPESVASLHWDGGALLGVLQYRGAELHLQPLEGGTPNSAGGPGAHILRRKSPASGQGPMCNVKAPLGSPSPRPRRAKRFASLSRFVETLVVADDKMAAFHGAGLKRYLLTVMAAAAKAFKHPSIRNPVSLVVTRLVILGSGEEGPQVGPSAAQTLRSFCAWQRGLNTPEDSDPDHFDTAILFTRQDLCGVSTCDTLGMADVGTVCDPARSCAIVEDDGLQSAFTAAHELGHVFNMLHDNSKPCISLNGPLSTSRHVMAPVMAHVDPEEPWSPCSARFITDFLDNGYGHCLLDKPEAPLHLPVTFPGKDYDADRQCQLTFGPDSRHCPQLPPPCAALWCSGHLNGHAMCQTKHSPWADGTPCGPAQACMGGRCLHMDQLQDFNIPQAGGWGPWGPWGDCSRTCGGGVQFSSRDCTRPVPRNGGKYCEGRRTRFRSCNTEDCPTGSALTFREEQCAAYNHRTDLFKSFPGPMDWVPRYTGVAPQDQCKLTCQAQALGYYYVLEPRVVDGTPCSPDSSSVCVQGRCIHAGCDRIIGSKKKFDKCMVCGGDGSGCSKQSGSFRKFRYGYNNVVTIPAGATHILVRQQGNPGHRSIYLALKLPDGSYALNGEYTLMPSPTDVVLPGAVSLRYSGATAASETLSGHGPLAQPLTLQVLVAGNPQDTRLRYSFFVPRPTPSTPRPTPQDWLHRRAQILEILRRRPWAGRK

[13] = Volume of distribution at steady state in mouse; type: ADME, organism-based; conditions: in vivo, read-out: Vdss
[14] = Inhibition of aggrecanase activity in human late stage diseased osteoarthritis cartilage explant assessed as inhibition of aggrecan degradation measuring ARGSVIL neo-peptide release
[15] = Half life in mouse; type: ADME, organism-based; conditions: in vivo
[16] = Intrinsic clearance in human liver microsomes; type: ADME, Microsome
Procedure, shortened: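 Human liver microsome metabolism; intrinsic clearance expressed as μL/min/mg, reported as mean of eight separate experiments.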

[17] = Oral bioavailability in rat; type: ADME, organism-based; conditions: in vivo
[18] = Absolute bioavailability in mouse; type: ADME, organism-based; conditions: in vivo
[19] = Absolute bioavailability in dog; type: ADME, organism-based, Canis lupus familiaris; conditions: in vivo
[20] = Lipophilicity, log D of the compound; type: physicochemical; conditions: octanol/water
[21] = Clearance in rat at 2 mg/kg, iv; type: ADME, organism-based; parameters: dose 2 mg/kg, route intravenous; conditions: in vivo; procedure, shortened: as §1
[22] = Clearance in dog at 1 mg/kg, iv and 1 mg/kg, po; type: ADME, organism-based, Canis lupus familiaris; conditions: in vivo
[23] = Half life in dog at 1 mg/kg, iv and 1 mg/kg, po; type: ADME, organism-based, Canis lupus familiaris; conditions: in vivo
[24] = target: Cytochrome P450 2C9 (Homo sapiens, UniProt P11712); experiment: Inhibition of CYP2C9; type: ADME; procedure, shortened: as §3
[25] = Free drug level in dog; type: ADME, organism-based, Canis lupus familiaris; conditions: in vivo
[26] = Oral bioavailability in dog; type: ADME, organism-based, Canis lupus familiaris; conditions: in vivo
[27] = Free drug level in rat; type: ADME, organism-based; conditions: in vivo

Chain of Matrix metalloproteinase-9 (P14780 whole entry): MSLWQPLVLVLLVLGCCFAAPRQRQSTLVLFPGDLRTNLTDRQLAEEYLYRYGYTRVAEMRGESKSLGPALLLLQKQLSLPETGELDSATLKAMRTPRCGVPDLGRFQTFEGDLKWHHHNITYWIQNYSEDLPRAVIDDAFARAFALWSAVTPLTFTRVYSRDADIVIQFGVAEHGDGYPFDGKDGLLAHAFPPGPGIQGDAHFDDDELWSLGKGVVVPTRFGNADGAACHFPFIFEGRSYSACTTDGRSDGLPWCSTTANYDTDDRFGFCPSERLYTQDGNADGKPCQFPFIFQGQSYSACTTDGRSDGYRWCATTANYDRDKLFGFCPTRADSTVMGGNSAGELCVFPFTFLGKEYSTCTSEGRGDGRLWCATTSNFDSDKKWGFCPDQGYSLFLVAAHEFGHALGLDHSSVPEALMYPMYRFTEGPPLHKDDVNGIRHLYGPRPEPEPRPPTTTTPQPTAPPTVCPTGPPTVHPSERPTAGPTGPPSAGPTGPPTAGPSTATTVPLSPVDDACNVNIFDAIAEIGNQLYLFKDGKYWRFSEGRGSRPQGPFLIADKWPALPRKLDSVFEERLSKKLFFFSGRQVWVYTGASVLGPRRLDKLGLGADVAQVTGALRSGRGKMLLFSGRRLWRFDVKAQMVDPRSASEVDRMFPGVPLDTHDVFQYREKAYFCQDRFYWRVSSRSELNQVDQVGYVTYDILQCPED
Chain of Cytochrome P450 2C9 (P11712 whole entry): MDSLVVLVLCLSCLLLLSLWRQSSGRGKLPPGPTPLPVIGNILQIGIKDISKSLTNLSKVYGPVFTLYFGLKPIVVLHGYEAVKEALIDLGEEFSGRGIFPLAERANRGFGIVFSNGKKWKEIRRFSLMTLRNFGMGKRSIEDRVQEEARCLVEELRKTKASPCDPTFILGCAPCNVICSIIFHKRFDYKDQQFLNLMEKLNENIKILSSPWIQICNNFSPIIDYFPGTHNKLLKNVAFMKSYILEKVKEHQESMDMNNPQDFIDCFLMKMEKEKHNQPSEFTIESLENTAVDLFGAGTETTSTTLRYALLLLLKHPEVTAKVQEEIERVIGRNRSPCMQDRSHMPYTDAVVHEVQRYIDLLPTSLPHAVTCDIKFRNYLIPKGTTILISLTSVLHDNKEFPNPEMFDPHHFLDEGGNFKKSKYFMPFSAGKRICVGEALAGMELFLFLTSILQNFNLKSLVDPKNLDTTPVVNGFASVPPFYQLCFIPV
Chain of Cytochrome P450 2C19 (P33261 whole entry, canonical isoform): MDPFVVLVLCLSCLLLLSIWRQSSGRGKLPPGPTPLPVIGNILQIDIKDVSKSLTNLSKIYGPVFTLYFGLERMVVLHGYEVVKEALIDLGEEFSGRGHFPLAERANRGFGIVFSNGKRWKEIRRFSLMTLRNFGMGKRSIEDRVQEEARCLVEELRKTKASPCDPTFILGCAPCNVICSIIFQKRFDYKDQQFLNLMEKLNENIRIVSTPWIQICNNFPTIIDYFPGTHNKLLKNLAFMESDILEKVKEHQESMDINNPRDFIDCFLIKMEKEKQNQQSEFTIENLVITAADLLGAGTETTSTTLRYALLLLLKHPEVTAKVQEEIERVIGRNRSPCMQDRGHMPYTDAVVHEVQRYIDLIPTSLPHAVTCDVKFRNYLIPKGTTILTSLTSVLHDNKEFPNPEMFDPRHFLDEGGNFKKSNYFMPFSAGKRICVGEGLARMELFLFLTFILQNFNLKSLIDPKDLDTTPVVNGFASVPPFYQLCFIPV

## Cc1noc(C)c1CCC1CCN(S(=O)(=O)CC2(N(O)C=O)CCOCC2)CC1
[1]
  half-life: 8.9 h
[2]
  bioavailability: 45%
[3]
  IC50: 0.86 µM
[4]
  fraction unbound: > 0.5
[5]
  clearance: 24 mL/min/kg
[6]
  inhibition (INH): Not Active
[7]
  Vd: 3 L/kg
[8]
  IC50: > 25 µM
[9]
  Vd: 3 L/kg
[10]
  IC50: > 31 µM
[11]
  IC50: > 23 µM
[12]
  IC50: 0.026 µM
[13]
  Vd: 2.5 L/kg
[14]
  IC50: 0.15 µM
[15]
  half-life: 2.6 h
[16]
  microsomal CLint: 3.1 µL/min/mg
[17]
  bioavailability: 45%
[18]
  bioavailability: 54%
[19]
  bioavailability: 52%
[20]
  logD: 0.9
[21]
  clearance: 24 mL/min/kg
[22]
  clearance: 13 mL/min/kg
[23]
  half-life: 19.1 h
[24]
  inhibition (INH): Not Active
[25]
  fraction unbound: > 0.5
[26]
  bioavailability: 52%
[27]
  fraction unbound: > 0.5
